From ChEMBL document CHEMBL1129681, “Synthesis, absolute configuration, and biological profile of the enantiomers of trans-[2-(2,6-dimethoxyphenoxy)ethyl] [(3-p-tolyl-2,3-dihydro-1,4-benzodioxin-2-yl)methyl]amine (mephendioxan), a potent competitive alpha 1A-adrenoreceptor antagonist” (J Med Chem, 1996)

Key:
[1] = biological target: T1, Alpha-1B adrenergic receptor (Rattus norvegicus, UniProt P15823); test: Binding affinity towards Alpha-1B adrenergic receptor in rat liver using [3H]prazosin as radioligand
T1 sequence (P15823 whole entry): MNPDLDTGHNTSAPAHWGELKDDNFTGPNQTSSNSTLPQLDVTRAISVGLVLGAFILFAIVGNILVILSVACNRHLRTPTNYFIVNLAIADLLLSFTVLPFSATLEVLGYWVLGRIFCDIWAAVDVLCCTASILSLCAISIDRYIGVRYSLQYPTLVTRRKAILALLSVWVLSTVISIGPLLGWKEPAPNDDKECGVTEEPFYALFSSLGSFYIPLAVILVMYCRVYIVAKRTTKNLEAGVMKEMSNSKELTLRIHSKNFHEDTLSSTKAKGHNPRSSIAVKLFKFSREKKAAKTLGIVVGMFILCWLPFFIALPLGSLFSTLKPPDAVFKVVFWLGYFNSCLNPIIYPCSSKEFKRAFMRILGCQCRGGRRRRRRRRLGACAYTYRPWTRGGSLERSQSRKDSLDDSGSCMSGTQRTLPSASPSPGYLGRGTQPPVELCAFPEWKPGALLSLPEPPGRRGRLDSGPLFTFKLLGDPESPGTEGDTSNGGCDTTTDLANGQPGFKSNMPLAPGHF

[2] = biological target: T2, Adrenergic receptor alpha-1 (Rattus norvegicus, UniProt P15823+P23944+P43140); test: pA2 values was evaluated against Alpha-1 adrenergic receptor in the isolated Rat Vas Deferens; format: functional, tissue-based
T2 sequence (P15823 whole entry): T1 sequence (P15823 whole entry)
T2 sequence (P23944 whole entry): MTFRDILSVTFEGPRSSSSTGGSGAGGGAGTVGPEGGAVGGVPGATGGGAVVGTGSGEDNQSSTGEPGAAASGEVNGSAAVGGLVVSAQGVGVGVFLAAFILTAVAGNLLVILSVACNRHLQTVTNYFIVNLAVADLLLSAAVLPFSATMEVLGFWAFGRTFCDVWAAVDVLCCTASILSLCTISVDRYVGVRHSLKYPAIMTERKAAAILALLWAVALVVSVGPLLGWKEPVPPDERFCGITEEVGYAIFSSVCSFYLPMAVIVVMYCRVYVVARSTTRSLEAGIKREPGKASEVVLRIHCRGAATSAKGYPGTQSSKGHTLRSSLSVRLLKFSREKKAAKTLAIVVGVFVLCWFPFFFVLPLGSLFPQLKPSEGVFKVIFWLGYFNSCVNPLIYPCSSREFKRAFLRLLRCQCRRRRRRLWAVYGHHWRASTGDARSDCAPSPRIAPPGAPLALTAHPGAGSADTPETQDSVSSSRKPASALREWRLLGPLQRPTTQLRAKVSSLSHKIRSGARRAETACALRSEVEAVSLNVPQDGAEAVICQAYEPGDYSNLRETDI
T2 sequence (P43140 whole entry): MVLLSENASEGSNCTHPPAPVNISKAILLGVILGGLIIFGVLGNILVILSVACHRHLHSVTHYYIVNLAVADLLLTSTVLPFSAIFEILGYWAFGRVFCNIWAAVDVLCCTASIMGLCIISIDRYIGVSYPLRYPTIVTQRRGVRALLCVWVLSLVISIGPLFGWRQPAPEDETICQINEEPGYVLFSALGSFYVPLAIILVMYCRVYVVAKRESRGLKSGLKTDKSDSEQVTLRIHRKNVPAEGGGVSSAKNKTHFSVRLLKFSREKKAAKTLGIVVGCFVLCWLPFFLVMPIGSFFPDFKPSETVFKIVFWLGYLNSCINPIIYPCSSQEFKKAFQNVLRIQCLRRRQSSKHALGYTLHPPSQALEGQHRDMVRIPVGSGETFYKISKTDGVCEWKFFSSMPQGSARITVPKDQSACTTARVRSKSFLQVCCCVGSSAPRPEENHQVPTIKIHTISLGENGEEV
Summary of the method: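 Functional antagonism was measured in isolated tissue. Dose ratios were taken at agonist EC50 values at three antagonist concentrations, each concentration tested five times. pA2 was derived from Schild plots constrained to slope -1 and is reported as mean ± SE of n experiments.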

[3] = biological target: T3, Alpha-1A adrenergic receptor (Bos taurus, UniProt P18130); test: Binding affinity towards Alpha-1A adrenergic receptor in bovine brain using [3H]-prazosin as radioligand
T3 sequence (P18130 whole entry): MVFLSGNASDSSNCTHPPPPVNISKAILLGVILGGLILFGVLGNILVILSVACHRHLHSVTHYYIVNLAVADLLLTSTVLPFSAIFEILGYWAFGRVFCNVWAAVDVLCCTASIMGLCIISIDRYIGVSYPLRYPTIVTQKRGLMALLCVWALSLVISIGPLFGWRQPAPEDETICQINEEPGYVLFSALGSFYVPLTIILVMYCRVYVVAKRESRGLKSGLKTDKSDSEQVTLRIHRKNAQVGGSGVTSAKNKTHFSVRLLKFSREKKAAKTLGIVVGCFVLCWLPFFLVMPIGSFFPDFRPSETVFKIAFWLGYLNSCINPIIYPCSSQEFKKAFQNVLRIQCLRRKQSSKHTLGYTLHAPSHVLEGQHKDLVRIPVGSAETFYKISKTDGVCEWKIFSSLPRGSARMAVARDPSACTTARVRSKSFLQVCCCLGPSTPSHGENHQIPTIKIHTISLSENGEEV
Summary of the method: (§1)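 Membranes (35-70 µg protein) from COS-7 cells transiently expressing bovine α1a, hamster α1b or rat α1d adrenoceptor. Incubated with 0.3-0.6 nM [3H]prazosin ± displacer in 50 mM Tris-HCl pH 7.4, 10 µM pargyline, 0.1% ascorbic acid, 30 min at 25 °C. Stopped with ice-cold buffer, then rapid filtration. Mean ± SE of ≥3 experiments in triplicate.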

[4] = biological target: T4, Alpha-1D adrenergic receptor (Rattus norvegicus, UniProt P23944); test: Binding affinity towards Alpha-1D adrenergic receptor in rat brain using [3H]prazosin as radioligand; format: tissue-based
T4 sequence (P23944 whole entry): T2 sequence (P23944 whole entry)

[5] = biological target: T5, D(2) dopamine receptor (Rattus norvegicus, UniProt P61169); test: In vitro inhibitory activity against [3H]spiperone binding to Dopamine receptor D2
T5 sequence (P61169 whole entry): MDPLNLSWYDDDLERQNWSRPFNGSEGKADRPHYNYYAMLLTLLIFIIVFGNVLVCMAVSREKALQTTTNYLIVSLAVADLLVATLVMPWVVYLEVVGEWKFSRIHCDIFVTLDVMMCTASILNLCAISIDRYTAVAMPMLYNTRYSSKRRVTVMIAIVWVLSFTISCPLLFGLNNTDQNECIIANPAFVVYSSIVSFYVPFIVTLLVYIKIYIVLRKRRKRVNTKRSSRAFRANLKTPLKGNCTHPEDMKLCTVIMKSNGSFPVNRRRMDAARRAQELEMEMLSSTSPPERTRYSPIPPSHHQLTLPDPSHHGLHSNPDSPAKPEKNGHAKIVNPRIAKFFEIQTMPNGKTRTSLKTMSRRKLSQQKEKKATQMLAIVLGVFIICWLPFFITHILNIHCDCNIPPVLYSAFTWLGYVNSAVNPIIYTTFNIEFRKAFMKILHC

[6] = biological target: T6, Adrenergic receptor alpha-2 (Rattus norvegicus) (UniProt P22086+P19328+P22909); settings: Vas deferens
[7] = biological target: T7, 5-hydroxytryptamine receptor 1A (Rattus norvegicus, UniProt P19327); test: Binding affinity towards 5-hydroxytryptamine 1A receptor in rat hypocampus membrane using [3H]8-OH-DPAT as radioligand; format: cell membranes
T7 sequence (P19327 whole entry): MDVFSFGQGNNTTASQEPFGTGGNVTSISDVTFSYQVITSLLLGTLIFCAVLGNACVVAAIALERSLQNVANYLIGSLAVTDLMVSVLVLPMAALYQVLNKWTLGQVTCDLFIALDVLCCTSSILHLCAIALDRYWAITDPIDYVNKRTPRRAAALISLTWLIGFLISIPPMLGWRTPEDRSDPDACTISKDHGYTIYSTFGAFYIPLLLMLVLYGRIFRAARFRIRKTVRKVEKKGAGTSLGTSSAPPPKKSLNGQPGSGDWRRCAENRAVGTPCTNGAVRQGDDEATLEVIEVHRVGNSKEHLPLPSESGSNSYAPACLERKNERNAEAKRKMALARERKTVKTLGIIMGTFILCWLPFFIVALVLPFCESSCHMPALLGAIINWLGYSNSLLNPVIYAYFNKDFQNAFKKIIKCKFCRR
Summary of the method: (§2)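 Rat brain membranes (native receptors): cerebral cortex for α1 with [3H]prazosin (79.2 Ci/mmol) and α2 with [3H]rauwolscine (80.5 Ci/mmol); hippocampus for 5-HT1A with [3H]8-OH-DPAT (162.9 Ci/mmol); striatum for D2 with [3H]spiperone (17.7 Ci/mmol). Radioligand competition by test drug; mean ± SE of at least three separate experiments in triplicate.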

[8] = biological target: T8, Alpha-1A adrenergic receptor (Rattus norvegicus, UniProt P43140); test: Binding affinity towards Alpha-1A adrenergic receptor in rat hippocampus (+ 10 uM) […] membrane using [3H]prazosin as radioligand; format: tissue-based
T8 sequence (P43140 whole entry): T2 sequence (P43140 whole entry)
Summary of the method: (§3)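 Native α1A site from rat hippocampus membranes pretreated with CEC, labelled with [3H]prazosin in competition binding. Mean ± SE of at least three separate experiments, each run in triplicate.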

[9] = biological target: T6, Adrenergic receptor alpha-2 (Rattus norvegicus); test: (§4) Binding affinity towards Alpha-2 adrenergic receptor in rat cerebral cortex using [3H]rauwolscine as radioligand; format: tissue-based; summary of the method: as §2
[10] = biological target: T2, Adrenergic receptor alpha-1; test: Binding affinity towards Alpha-1 adrenergic receptor in rat cerebral cortex using [3H]prazosin as radioligand; format: tissue-based; summary of the method: as §2
[11] = biological target: T9, Adrenergic receptor alpha-2 (Rattus norvegicus, UniProt P22086+P19328+P22909); test: as §4; format: tissue-based; summary of the method: as §2
T9 sequence (P22086 whole entry): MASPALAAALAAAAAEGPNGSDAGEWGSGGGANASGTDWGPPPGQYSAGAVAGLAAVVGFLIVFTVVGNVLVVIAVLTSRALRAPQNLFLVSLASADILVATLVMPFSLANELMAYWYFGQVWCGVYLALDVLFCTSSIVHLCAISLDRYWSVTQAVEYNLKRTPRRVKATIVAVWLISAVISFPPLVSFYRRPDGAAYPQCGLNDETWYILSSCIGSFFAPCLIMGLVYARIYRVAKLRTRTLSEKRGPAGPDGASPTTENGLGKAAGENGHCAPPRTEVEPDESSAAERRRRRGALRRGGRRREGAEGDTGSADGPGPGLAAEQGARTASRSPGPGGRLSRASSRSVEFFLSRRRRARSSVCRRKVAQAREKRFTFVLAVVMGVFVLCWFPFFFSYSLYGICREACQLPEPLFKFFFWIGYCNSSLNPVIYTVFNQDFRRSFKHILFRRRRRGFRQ
T9 sequence (P19328 whole entry): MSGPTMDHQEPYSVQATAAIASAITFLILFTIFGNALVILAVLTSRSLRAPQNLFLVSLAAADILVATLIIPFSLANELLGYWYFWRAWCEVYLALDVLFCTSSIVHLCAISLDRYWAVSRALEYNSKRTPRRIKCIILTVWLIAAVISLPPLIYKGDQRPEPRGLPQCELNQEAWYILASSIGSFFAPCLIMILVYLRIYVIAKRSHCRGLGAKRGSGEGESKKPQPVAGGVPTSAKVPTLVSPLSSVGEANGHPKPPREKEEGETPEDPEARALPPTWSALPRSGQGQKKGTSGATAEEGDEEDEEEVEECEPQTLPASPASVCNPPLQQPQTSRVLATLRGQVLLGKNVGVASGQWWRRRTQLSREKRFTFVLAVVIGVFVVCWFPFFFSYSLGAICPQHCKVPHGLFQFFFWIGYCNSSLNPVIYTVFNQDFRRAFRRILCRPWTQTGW
T9 sequence (P22909 whole entry): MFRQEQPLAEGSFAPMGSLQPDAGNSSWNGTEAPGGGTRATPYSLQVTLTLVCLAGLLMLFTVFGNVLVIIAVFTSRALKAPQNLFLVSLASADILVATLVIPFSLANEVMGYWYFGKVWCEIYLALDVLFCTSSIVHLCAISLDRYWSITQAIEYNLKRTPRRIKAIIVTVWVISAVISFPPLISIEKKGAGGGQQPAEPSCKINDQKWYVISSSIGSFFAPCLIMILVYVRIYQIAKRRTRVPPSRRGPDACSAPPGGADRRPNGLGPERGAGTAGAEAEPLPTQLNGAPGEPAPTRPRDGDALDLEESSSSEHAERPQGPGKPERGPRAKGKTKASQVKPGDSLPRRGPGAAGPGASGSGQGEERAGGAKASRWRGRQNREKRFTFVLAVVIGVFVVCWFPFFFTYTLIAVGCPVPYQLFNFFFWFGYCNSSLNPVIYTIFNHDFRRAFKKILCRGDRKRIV

[12] = biological target: T5, D(2) dopamine receptor; test: Binding affinity towards Dopamine receptor D2 in rat striatum using [3H]spiperone as radioligand; format: tissue-based; summary of the method: as §2
[13] = biological target: T8, Alpha-1A adrenergic receptor; test: Binding affinity towards Alpha-1A adrenergic receptor in rat hippocampal membranes using [3H]prazosin as radioligand; format: cell membranes, Hippocampus; summary of the method: as §3
[14] = biological target: T6, Adrenergic receptor alpha-2 (Rattus norvegicus); settings: Vas deferens; remark: listed apart in the source
[15] = biological target: T3, Alpha-1A adrenergic receptor; test: Binding affinity towards Alpha-1A adrenergic receptor in bovine brain using [3H]prazosin as radioligand; summary of the method: as §1

Ki [1] [µM] | pA2 [2] | Ki [3] [µM] | Ki [4] [µM] | Ki [5] [µM] | -Log KB [6] | Ki [7] [µM] | Ki [8] [µM] | Affinity [9] [µM] | Ki [10] [µM] | Ki [11] [µM] | Ki [12] [µM] | Ki [13] [µM] | -Log KB [14] | Ki [15] [µM] | Structure (SMILES)
0.103 | 8.67 | 0.00091 | 0.0118 | 0.0823 | < 5 | 0.606 | 0.00532 | 3.5 | 0.01703 |  |  |  |  |  | COc1cccc(OC)c1OCCNCC1Oc2ccccc2OC1c1ccc(C)cc1 (racemic)
 |  |  |  |  |  |  |  |  |  | 1.611 |  |  |  |  | COC(=O)C1=C(C)NC(C)=C(C(=O)OCCCN2CCC(c3ccccc3)(c3ccccc3)CC2)[C@H]1c1cccc([N+](=O)[O-])c1 [NIGULDIPINE]
 | 9.13 |  | 0.00626 |  |  | 0.00726 |  |  | 0.00872 | 0.01472 | 0.123 | 0.00129 | 6.29 | 0.00062 | COc1cccc(OC)c1OCCNCC1COc2ccccc2O1 (stereo not given)
0.774 | 7.59 |  | 0.191 |  | < 5 | 1.26 |  |  | 0.1212 | 2.142 | 0.827 | 0.0403 |  | 0.00834 | COc1cccc(OC)c1OCCNC[C@H]1Oc2ccccc2O[C@@H]1c1ccc(C)cc1
0.0626 | 8.92 |  | 0.00657 |  | < 5 | 0.889 |  |  | 0.00997 | 4.293 | 0.0865 | 0.00176 |  | 0.00035 | COc1cccc(OC)c1OCCNC[C@@H]1Oc2ccccc2O[C@H]1c1ccc(C)cc1
